Reference: ChEMBL document CHEMBL1144511, “Synthesis and biological evaluation of phenolic Mannich bases of benzaldehyde and (thio)semicarbazone derivatives against the cysteine protease falcipain-2 and a chloroquine resistant strain of Plasmodium falciparum” (Bioorg Med Chem, 2007)

Tests used:
[1] = test system: Plasmodium falciparum; assay: Antiparasitic activity against Plasmodium falciparum W2; format: functional, organism-based
How it was run: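 W2 (chloroquine-resistant) P. falciparum cultured at 1% parasitaemia, 2% haematocrit. Inhibitors from 10 mM DMSO stocks added to 20 μM final, then serially diluted to 10 μM, 2 μM, 0.4 μM, 80, 16 and 3.2 nM, in duplicate plates. Cultures kept 2 days at 37 °C, washed and fixed in 1% formaldehyde/PBS. Parasitaemia read by flow cytometry with YOYO-1 DNA stain.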

[2] = target: T1, Falcipain 2 (Plasmodium falciparum, UniProt Q9N6S8); assay: Inhibition of Plasmodium falciparum recombinant falcipain-2
T1 sequence (Q9N6S8 whole entry): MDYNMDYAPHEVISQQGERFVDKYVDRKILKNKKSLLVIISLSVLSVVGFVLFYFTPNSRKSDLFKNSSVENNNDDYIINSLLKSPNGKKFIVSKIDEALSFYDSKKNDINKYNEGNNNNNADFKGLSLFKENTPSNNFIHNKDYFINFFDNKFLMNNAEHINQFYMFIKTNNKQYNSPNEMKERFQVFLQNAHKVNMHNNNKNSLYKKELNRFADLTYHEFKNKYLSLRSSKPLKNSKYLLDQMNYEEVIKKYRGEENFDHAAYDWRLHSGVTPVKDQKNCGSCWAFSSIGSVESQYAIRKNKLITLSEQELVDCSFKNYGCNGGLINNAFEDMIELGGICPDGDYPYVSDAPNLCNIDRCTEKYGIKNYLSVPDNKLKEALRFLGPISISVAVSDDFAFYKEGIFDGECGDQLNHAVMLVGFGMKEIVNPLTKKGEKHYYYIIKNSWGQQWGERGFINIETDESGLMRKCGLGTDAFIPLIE
How it was run: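 Recombinant enzyme (~1 nM) preincubated 30 min at room temperature with inhibitor dilutions (from 100× DMSO stocks) in 100 mM sodium acetate pH 5.5, 10 mM dithiothreitol; benzyloxycarbonyl peptide fluorogenic substrate then added, fluorescence followed continuously 30 min at room temperature. IC50 from activity versus inhibitor concentration plots.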

| SMILES | IC50 [1] [µM] | IC50 [2] [µM] |
| --- | --- | --- |
| NC(=S)N/N=C/c1ccc(O)c(CN2CCOCC2)c1O | > 10 | > 20 |
| O=C(NCCNc1ccnc2cc(Cl)ccc12)N/N=C/c1ccc(O)c(CN2CCOCC2)c1O | 0.11 | > 20 |
| CCN(CC)Cc1c(O)ccc(/C=N/NC(N)=S)c1O | > 10 | 11.1 |
| CCN(CC)Cc1c(O)ccc(C=O)c1O | > 10 | > 20 |
| O=Cc1ccc(O)c(CN2CCCC2)c1O | > 10 | > 20 |
| CN1CCN(Cc2c(O)ccc(C=O)c2O)CC1 | > 10 | > 20 |
| NC(=O)N/N=C/c1ccc(O)c(CN2CCN(c3ccnc4cc(Cl)ccc34)CC2)c1O | 0.25 | > 20 |
| O=Cc1ccc(O)c(CN2CCOCC2)c1O | > 10 | > 20 |
| NC(=S)N/N=C/c1ccc(O)c(CN2CCCCC2)c1O | > 10 | 3.8 |
| O=C(NCCNc1ccnc2cc(Cl)ccc12)N/N=C/c1ccc(O)c(CN2CCCC2)c1O | 1.07 | 0.72 |
| NC(=S)N/N=C/c1ccc(O)c(CN2CCCC2)c1O | > 10 | 5.85 |
| CCN(CC)Cc1c(O)ccc(/C=N/NC(=O)NCCNc2ccnc3cc(Cl)ccc23)c1O | 0.44 | 2.6 |
| O=Cc1ccc(O)c(CN2CCN(c3ccnc4cc(Cl)ccc34)CC2)c1O | 1.07 | > 20 |
| O=Cc1ccc(O)c(CN2CCCCC2)c1O | > 10 | > 20 |
| CN1CCN(Cc2c(O)ccc(/C=N/NC(N)=S)c2O)CC1 | > 10 | 18.2 |
| CN1CCN(Cc2c(O)ccc(/C=N/NC(=O)NCCNc3ccnc4cc(Cl)ccc34)c2O)CC1 | 0.38 | > 20 |
| O=C(NCCNc1ccnc2cc(Cl)ccc12)N/N=C/c1ccc(O)c(CN2CCN(c3ccnc4cc(Cl)ccc34)CC2)c1O | 0.077 | 3.16 |
| O=C(NCCNc1ccnc2cc(Cl)ccc12)N/N=C/c1ccc(O)c(CN2CCCCC2)c1O | 0.27 | 0.63 |
| NC(=S)N/N=C/c1ccc(O)c(CN2CCN(c3ccnc4cc(Cl)ccc34)CC2)c1O | 3.75 | 2.25 |
